According to ChEMBL document CHEMBL1147104, “Neonatal coinfection model of coagulase-negative Staphylococcus (Staphylococcus epidermidis) and Candida albicans: fluconazole prophylaxis enhances survival and growth” (Antimicrob Agents Chemother, 2007):
Active and inactive are the calls of the source. No cut-off for these calls is given here.

Key:
Rattus norvegicus [1] = assay: Decrease in mortality of neonatal Wistar rat infected with Candida albicans ATCC 32354 at 10 mg/kg of body weight/day, ip for 4 days beginning 24 hrs before infection; format: functional; set-up: scale not given: the % may be the effect or the level left; conditions: route intraperitoneal
Outline: (§1)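 Wistar pups aged 1-2 days, kept with dams, were immunosuppressed with 0.2 ml 20% intralipid i.p. (two doses on day 1, one each on days 2 and 3). Drug or placebo was given i.p. daily for 4 days from 24 h before infection. Littermates were randomized and infected s.c. on days 2 and 3 with 2 × 10⁸ CFU C. albicans, alone or with 2 × 10⁶ CFU S. epidermidis. Survival was followed daily for 9 days; groups were compared by Fisher exact test.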

[2] = Serum trough levels in Wistar rat pup at 10 mg/kg of body weight/day, ip after 72 hrs by ELISA; format: ADME, organism-based; set-up: dose 10 mg/kg, route intraperitoneal; conditions: read-out: Cmin
Outline: (§2)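 Pups received 10 mg/kg/day i.p. for 4 days. Troughs were taken just before the next dose (24, 48, 72 h) and 24 h after the fourth dose (96 h). Blood was collected by cardiac puncture from 12-15 pups per time point, and serum from 3 pups was pooled per sample, giving 4-5 samples. Serum was stored at −70°C and assayed in one batch. The assay was linear from 0.2 to 200 µg/ml.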

Rattus norvegicus [3] = assay: Increase in growth of neonatal Wistar rat infected with Candida albicans ATCC 32354 assessed as weight gain at 10 mg/kg of body weight/day, ip for 4 days beginning 24 hrs before infection relative to control; format: functional, organism-based; set-up: dose 10 mg/kg
Outline: (§3)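 In intralipid-immunosuppressed neonatal Wistar pups, littermates were randomized, dosed i.p. daily for 4 days from 24 h pre-infection, and infected s.c. on days 2 and 3 with 2 × 10⁸ CFU C. albicans, with or without 2 × 10⁶ CFU S. epidermidis. Nonedematous weight was recorded daily for 9 days. Slopes of each pup's weight curve were calculated, and group means were compared by one-way ANOVA.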

[4] = Serum trough levels in Wistar rat pup at 10 mg/kg of body weight/day, ip after 96 hrs by ELISA; format: ADME, organism-based; set-up: dose 10 mg/kg, route intraperitoneal; conditions: read-out: Cmin; outline: as §2
Rattus norvegicus [5] = assay: Survival of neonatal Wistar rat infected with Staphylococcus epidermidis Hay and Candida albicans ATCC 32354 at 10 mg/kg of body weight/day, ip for 4 days beginning 24 hrs before infection; format: functional; conditions: route intraperitoneal; outline: as §1
Rattus norvegicus [6] = assay: Increase in growth of neonatal Wistar rat infected with Candida albicans ATCC 32354 and Staphylococcus epidermidis Hay assessed as weight gain at 10 mg/kg of body weight/day, ip for 4 days beginning 24 hrs before infection relative to control; format: functional, organism-based; set-up: dose 10 mg/kg; outline: as §3
[7] = Serum trough levels in Wistar rat pup at 10 mg/kg of body weight/day, ip after 48 hrs by ELISA; format: ADME, organism-based; set-up: dose 10 mg/kg, route intraperitoneal; conditions: read-out: Cmin; outline: as §2
Rattus norvegicus [8] = assay: Survival of neonatal Wistar rat infected with Candida albicans ATCC 32354 at 10 mg/kg of body weight/day, ip for 4 days beginning 24 hrs before infection; format: functional; conditions: route intraperitoneal; outline: as §1
Rattus norvegicus [9] = assay: Decrease in mortality of neonatal Wistar rat infected with Candida albicans ATCC 32354 and Staphylococcus epidermidis Hay at 10 mg/kg of body weight/day, ip for 4 days beginning 24 hrs before infection; format: functional; set-up: scale not given: the % may be the effect or the level left; conditions: route intraperitoneal; outline: as §1
Candida albicans = assay: Inhibition of Candida albicans ATCC 32354 at 1 ug/ml by broth microdilution method; format: functional, organism-based
Outline: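 CLSI M27-A2 broth microdilution. Inoculum was 1-5 × 10³ CFU/ml in RPMI 1640 buffered with MOPS to pH 7. Twofold drug dilutions from 125 to 0.25 µg/ml were tested at 35°C for 48 h, with visual reads at 24 and 48 h. The MIC was the lowest concentration giving a ≥50% decrease in turbidity. Trailing growth at 48 h was counted as susceptible.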

[10] = test system: Staphylococcus epidermidis; assay: Inhibition of Staphylococcus epidermidis Hay ATCC 55133 at 1 ug/ml by broth microdilution method; format: functional, organism-based
[11] = Serum trough levels in Wistar rat pup at 10 mg/kg of body weight/day, ip after 24 hrs by ELISA; format: ADME, organism-based; set-up: dose 10 mg/kg, route intraperitoneal; conditions: read-out: Cmin; outline: as §2

Structure (SMILES): OC(Cn1cncn1)(Cn1cncn1)c1ccc(F)cc1F [FLUCONAZOLE]
- Activity (Rattus norvegicus [1]): 30%
- concentration at 72 h [2]: 1510 ng/mL
- Activity (Rattus norvegicus [3]): Active
- concentration at 96 h [4]: 1030 ng/mL
- survival at 10 mg/kg (Rattus norvegicus [5]): 75.6%
- Activity (Rattus norvegicus [6]): Active
- concentration at 48 h [7]: 2500 ng/mL
- survival at 10 mg/kg (Rattus norvegicus [8]): 85.7%
- Activity (Rattus norvegicus [9]): 36%
- Activity (Candida albicans): Active
- Activity [10]: inactive
- concentration at 24 h [11]: 1550 ng/mL
